Source: ChEMBL document CHEMBL1914430, “Synthesis of some new 1,3,5-trisubstituted pyrazolines bearing benzene sulfonamide as anticancer and anti-inflammatory agents” (Bioorg Med Chem Lett, 2011)

Legend:
Type in all cases: functional
SK-OV-3 = assay: Anticancer activity against human SKOV3 cells after 48 hrs; conditions: SK-OV-3, 48 h
Procedure, shortened: (§1)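 NCI 60-line panel protocol with a 48 h incubation. Per line: GI50 = concentration giving 50% decrease in net cell growth; TGI = total growth inhibition; LC50 = net 50% loss of initial cells. When the level was not reached or was exceeded, the value is given as greater or less than the highest or lowest concentration tested.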

OVCAR-4 = assay: Anticancer activity against human OVCAR4 cells after 48 hrs; conditions: OVCAR-4, 48 h; procedure, shortened: as §1
NCI/ADR-RES = assay: Anticancer activity against human NCI/ADR-RES cells after 48 hrs; procedure, shortened: as §1
NCI-H226 = assay: Anticancer activity against human NCI-H226 cells after 48 hrs; conditions: NCI-H226, 48 h; procedure, shortened: as §1
SK-MEL-28 = assay: Anticancer activity against human SK-MEL-28 cells after 48 hrs; conditions: SK-MEL-28, 48 h; procedure, shortened: as §1
[1] = Anticancer activity against human Hs 578T cells after 48 hrs
Procedure, shortened: (§2)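 NCI Drug Evaluation Branch 60-cell-line screen across leukemia, melanoma, lung, colon, CNS, ovarian, renal, prostate and breast panels. The incubation period is 48 h. Parameters are derived from dose–response data: GI50 is the concentration giving 50% decrease in net growth, TGI is total growth inhibition, and LC50 is net 50% loss of initial cells. Values beyond the tested range are reported as greater or less than the maximum or minimum concentration.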

HCC 2998 = assay: Anticancer activity against human HCC2998 cells after 48 hrs; conditions: HCC 2998, 48 h; procedure, shortened: as §2
DU-145 = assay: Anticancer activity against human DU145 cells after 48 hrs; conditions: DU-145, 48 h; procedure, shortened: as §2
SF-539 = assay: Anticancer activity against human SF539 cells after 48 hrs; conditions: SF-539, 48 h; procedure, shortened: as §1
SR = assay: Anticancer activity against human SR cells after 48 hrs; procedure, shortened: as §1
NCI-H23 = assay: Anticancer activity against human NCI-H23 cells after 48 hrs; conditions: NCI-H23, 48 h; procedure, shortened: as §1
OVCAR-5 = assay: Anticancer activity against human OVCAR5 cells after 48 hrs; conditions: OVCAR-5, 48 h; procedure, shortened: as §1
OVCAR-3 = assay: Anticancer activity against human OVCAR3 cells after 48 hrs; conditions: OVCAR-3, 48 h; procedure, shortened: as §1
RXF 393 = assay: Anticancer activity against human RXF393 cells after 48 hrs; conditions: RXF 393, 48 h; procedure, shortened: as §1
MDA-MB-435 = assay: Anticancer activity against human MDA-MB-435 cells after 48 hrs; conditions: MDA-MB-435, 48 h; procedure, shortened: as §2
T47D = assay: Anticancer activity against human T47D cells after 48 hrs
Procedure, shortened: (§3)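 NCI ~60 human tumour cell line panel with a 48 h incubation. GI50 is the concentration giving a 50% fall in net growth, TGI gives total growth inhibition, and LC50 gives a net 50% loss of initial cells. An effect not reached or exceeded is reported as greater or less than the highest or lowest concentration tested.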

SW-620 = assay: Anticancer activity against human SW620 cells after 48 hrs; conditions: SW-620, 48 h; procedure, shortened: as §1
HL-60(TB) = assay: Anticancer activity against human HL-60(TB) cells after 48 hrs; conditions: HL-60, 48 h
Procedure, shortened: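 NCI 60-cell-line panel protocol: cells exposed to compound for 48 h. Initial one-dose screen at 10⁻⁵ M. GI50 = concentration giving 50% decrease in net cell growth. TGI = concentration giving total growth inhibition. LC50 = concentration giving net 50% loss of initial cells at the end of incubation. A value not reached or exceeded is reported as greater or less than the highest or lowest concentration tested.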

SNB-75 = assay: Anticancer activity against human SNB75 cells after 48 hrs; conditions: SNB-75, 48 h; procedure, shortened: as §1
MDA-MB-468 = assay: Anticancer activity against human MDA-MB-468 cells after 48 hrs; conditions: MDA-MB-468, 48 h; procedure, shortened: as §2
UACC-62 = assay: Anticancer activity against human UACC62 cells after 48 hrs; conditions: UACC-62, 48 h; procedure, shortened: as §3
NCI-H322M = assay: Anticancer activity against human NCI-H322M cells after 48 hrs; procedure, shortened: as §1
K562 = assay: Anticancer activity against human K562 cells after 48 hrs; conditions: K562, 48 h; procedure, shortened: as §2
SF-268 = assay: Anticancer activity against human SF268 cells after 48 hrs; conditions: SF-268, 48 h; procedure, shortened: as §1
SNB-19 = assay: Anticancer activity against human SNB19 cells after 48 hrs; conditions: SNB-19, 48 h; procedure, shortened: as §1
IGROV-1 = assay: Anticancer activity against human IGROV1 cells after 48 hrs; conditions: IGROV-1, 48 h; procedure, shortened: as §2
Rattus norvegicus = assay: Antiinflammatory activity in Wistar rat assessed as inhibition of carrageenan-induced hind paw edema at 20 mg/kg, po administered 30 mins before carrageenan challenge measured after 5 hrs by plethysmometer
Procedure, shortened: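 Wistar rats of either sex, 150–175 g, fasted 16 h, n = 6 per group. Compound given orally at 20 mg/kg as a suspension in 1% CMC in water (10 mL/kg); controls got vehicle only. After 30 min, 0.1 mL of 1% carrageenan in saline was injected subplantar into the left hind paw. Paw volume was measured by plethysmometer at 0, 3 and 5 h. Inhibition = (1 − Vt/Vc) × 100, reported as mean ± SEM.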

[2] = read-out: LC50 (the source's name)

SMILES: Cc1cc(O)c(C2=NN(c3ccc(S(N)(=O)=O)cc3)C(c3ccccc3O)C2)cc1Cl (centres undefined)
- GI50 (SK-OV-3): 4.41 µM
- TGI (SK-OV-3): 14.9 µM
- CC50 (SK-OV-3; [2]): 38.6 µM
- GI50 (OVCAR-4): 3.9 µM
- LC50 (OVCAR-4): 51.8 µM
- TGI (OVCAR-4): 16 µM
- GI50 (NCI/ADR-RES): 3.61 µM
- TGI (NCI/ADR-RES): 14.1 µM
- CC50 (NCI/ADR-RES; [2]): 54.1 µM
- GI50 (NCI-H226): 2.21 µM
- TGI (NCI-H226): 7.55 µM
- CC50 (NCI-H226; [2]): 86.5 µM
- GI50 (SK-MEL-28): 4.05 µM
- TGI (SK-MEL-28): 13.5 µM
- CC50 (SK-MEL-28; [2]): 37.8 µM
- GI50 [1]: 4.64 µM
- TGI [1]: 22.5 µM
- CC50 [1, 2]: > 100 µM
- GI50 (HCC 2998): 2.13 µM
- LC50 (net 50% loss of initial cells) (HCC 2998): 8.74 µM
- TGI (HCC 2998): 4.31 µM
- GI50 (DU-145): 2.41 µM
- LC50 (concentration causing net 50% loss of initial cells) (DU-145): 10.6 µM
- TGI (DU-145): 4.95 µM
- GI50 (SF-539): 1.6 µM
- LC50 (concentration causing net 50% loss of initial cells) (SF-539): 5.69 µM
- TGI (SF-539): 3.02 µM
- GI50 (SR): 2.22 µM
- LC50 (concentration killing 50% of initial cells) (SR): > 100 µM
- TGI (SR): 26.7 µM
- GI50 (NCI-H23): 2.09 µM
- LC50 (concentration killing 50% of initial cells) (NCI-H23): 16 µM
- TGI (NCI-H23): 5.03 µM
- GI50 (OVCAR-5): 1.73 µM
- LC50 (OVCAR-5): 8.12 µM
- TGI (OVCAR-5): 3.75 µM
- GI50 (OVCAR-3): 1.81 µM
- LC50 (concentration giving 50% net loss of initial cells) (OVCAR-3): 11.3 µM
- TGI (OVCAR-3): 3.73 µM
- GI50 (RXF 393): 3.65 µM
- LC50 (RXF 393): 64.8 µM
- TGI (RXF 393): 13 µM
- GI50 (MDA-MB-435): 2.04 µM
- TGI (MDA-MB-435): 4.49 µM
- CC50 (MDA-MB-435; [2]): 9.88 µM
- GI50 (T47D): 3.18 µM
- TGI (T47D): 14.6 µM
- CC50 (T47D; [2]): 64.9 µM
- GI50 (SW-620): 1.76 µM
- TGI (SW-620): 3.59 µM
- CC50 (SW-620; [2]): 7.35 µM
- GI50 (HL-60(TB)): 2.99 µM
- LC50 (HL-60(TB)): > 100 µM
- TGI (HL-60(TB)): 7.32 µM
- GI50 (SNB-75): 1.79 µM
- TGI (SNB-75): 13.6 µM
- CC50 (SNB-75; [2]): 37.1 µM
- GI50 (MDA-MB-468): 2.58 µM
- TGI (MDA-MB-468): 7.92 µM
- CC50 (MDA-MB-468; [2]): 37.6 µM
- GI50 (UACC-62): 3.54 µM
- LC50 (UACC-62): 40.8 µM
- TGI (UACC-62): 15.5 µM
- GI50 (NCI-H322M): 2.5 µM
- LC50 (net 50% loss of initial cells) (NCI-H322M): 26 µM
- TGI (NCI-H322M): 7.24 µM
- GI50 (K562): 2.56 µM
- LC50 (concentration killing 50% of initial cells) (K562): > 100 µM
- TGI (K562): 14.6 µM
- GI50 (SF-268): 2.64 µM
- LC50 (concentration killing 50% of initial cells) (SF-268): 51.9 µM
- TGI (SF-268): 8.06 µM
- GI50 (SNB-19): 4.33 µM
- TGI (SNB-19): 15.2 µM
- CC50 (SNB-19; [2]): 39.8 µM
- GI50 (IGROV-1): 1.63 µM
- LC50 (net 50% loss of initial cells) (IGROV-1): 37.4 µM
- TGI (IGROV-1): 11.2 µM
- inhibition in vivo at 20 mg/kg (Rattus norvegicus): 59.5%
